Measurements as given in paper PMC3823230 (Journal of Cellular and Molecular Medicine, 2012).
Structures can show the parent of a compound that is named as a salt. Where two headings read alike, the source gives them in different places.

Key:
[1] = tested on: antibiotic-resistant strain (A–E) of P. aeruginosa; experiment: MIC against antibiotic-resistant strains; format: cell-based, Pseudomonas aeruginosa; settings: for MIC: Pseudomonas aeruginosa; for Resistance/sensitivity class, strain A / MIC, P. aeruginosa strain A: antibiotic-resistant strain A; for Resistance/sensitivity class, strain B / MIC, P. aeruginosa strain B: antibiotic-resistant strain B; for Resistance/sensitivity class, strain C / MIC, P. aeruginosa strain C: antibiotic-resistant strain C; for Resistance/sensitivity class, strain D / MIC, P. aeruginosa strain D: antibiotic-resistant strain D; for Resistance/sensitivity class, strain E / MIC, P. aeruginosa strain E: antibiotic-resistant strain E
[2] = tested on: C57BL/6 db/db mice, punch biopsy wounds; experiment: Diabetic mouse wound-healing model; format: in vivo; settings: topical 100 μg/ml
[3] = tested on: db/db mice wounds with methicillin-resistant S. aureus; experiment: Diabetic mouse infectious; format: in vivo
Summary of the method: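 Male C57BL/6 db/db mice, n = 6–8 per group, backs depilated 3 days before surgery. Under anaesthesia, 15 mm dorsal punch biopsy wounds received 100 μl MRSA (1 × 10^4 cfu/ml) topically, with or without peptide (100 μg/ml) or saline, under semi-permeable polyurethane dressing. Dosing and photographic wound-area measurement on days 0, 2, 4, 7, 9, 11, 14, 16. Means ± S.E.M.; ANOVA with Fisher's PLSD.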

[4] = tested on: NIBS minipigs, full-thickness excisional wounds; experiment: Porcine wound-healing model; format: in vivo, pig; settings: anti-vWF staining; in comparison to control group; N = 6
Summary of the method: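 Three male NIBS minipigs (32.0–33.5 kg) premedicated with ketamine 500 mg/body under isoflurane 2–4%. Four 25 mm, 10 mm-deep full-thickness excisional wounds per side abdomen, 30 mm apart. Peptide 100 μg/ml or saline (200 μl/site) applied on days 0, 2, 4, 6, 8, 10 under polyurethane dressing. Day-12 frozen sections were acetone-fixed (−20°C, 15 min), and capillary EC immunostained with anti-vWF (1:200).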

[5] = read-out: MIC, P. aeruginosa strain A
[6] = read-out: MIC, P. aeruginosa strain B
[7] = read-out: MIC, P. aeruginosa strain C
[8] = read-out: MIC, P. aeruginosa strain D
[9] = read-out: MIC, P. aeruginosa strain E

Molecule | MIC [1, 5] [µg/mL] | MIC [1, 6] [µg/mL] | MIC [1, 7] [µg/mL] | MIC [1, 8] [µg/mL] | MIC [1, 9] [µg/mL] | Resistance/sensitivity class, strain A [1] | Resistance/sensitivity class, strain B [1] | Resistance/sensitivity class, strain C [1] | Resistance/sensitivity class, strain D [1] | Resistance/sensitivity class, strain E [1] | also measured
C[C@H]1[C@H](NC(=O)/C(=N\OC(C)(C)C(=O)O)c2csc(N)n2)C(=O)N1S(=O)(=O)O [AZT, aztreonam] | < 8 | > 16 | < 8 | < 8 | > 16 | S | R | S | S | R | 
CC(C)(O/N=C(\C(=O)N[C@@H]1C(=O)N2C(C(=O)[O-])=C(C[n+]3ccccc3)CS[C@H]12)c1csc(N)n1)C(=O)O [CAZ, ceftazidime hydrate] | < 8 | < 8 | < 8 | < 8 | > 32 | S | S | S | S | R | 
CO/N=C(\C(=O)N[C@@H]1C(=O)N2C(C(=O)O)=C(C[N+]3(C)CCCC3)CS[C@H]12)c1csc(N)n1.Cl.O.[Cl-] [CFPM, cefepime hidrochloride hydrate] |  |  |  |  |  |  |  |  |  |  | MIC, P. aeruginosa strain A [1]: < 8 µg/mL; MIC, P. aeruginosa strain B [1]: < 8 µg/mL; MIC, P. aeruginosa strain C [1]: < 8 µg/mL; MIC, P. aeruginosa strain D [1]: < 8 µg/mL; MIC, P. aeruginosa strain E [1]: > 16 µg/mL
O=C(O)c1cn(C2CC2)c2cc(N3CCNCC3)c(F)cc2c1=O [CPFX, Ciprofloxacin hydrochloride] | < 1 | < 1 | < 1 | < 1 | > 2 |  |  |  |  |  | 
CCN1CCN(C(=O)N[C@@H](C(=O)N[C@@H]2C(=O)N3C(C(=O)O)=C(CSc4nnnn4C)CS[C@H]23)c2ccc(O)cc2)C(=O)C1=O [CPZ, cefoperazone sodium] | < 16 | 32 | < 16 | < 16 | > 32 | S |  | S | S | R | 
C[C@@H]1O[C@@H]1P(=O)(O)O [FOM, fosfomycin sodium] | > 16 | > 16 | > 16 | > 16 | > 16 | R | R | R | R | R | 
C[C@H]1COc2c(N3CCN(C)CC3)c(F)cc3c(=O)c(C(=O)O)cn1c23 [LVFX, levofloxacin hydrate] | < 2 | < 2 | < 2 | 4 | > 4 | S | S | S | S | R | 
NC[C@H]1O[C@H](O[C@H]2[C@H](O)[C@@H](O[C@H]3O[C@H](CO)[C@@H](O)[C@H](N)[C@H]3O)[C@H](N)C[C@@H]2N)[C@H](N)C[C@@H]1O [TOB, tobramycin] | > 8 | < 4 | > 8 | < 4 | < 4 | R | S | R | S | S | 
Gentamicin sulfate [GM] |  |  |  |  |  | R | S | R | S |  | MIC, P. aeruginosa strain A [1]: > 8 µg/mL; MIC, P. aeruginosa strain B [1]: < 4 µg/mL; MIC, P. aeruginosa strain C [1]: > 8 µg/mL; MIC, P. aeruginosa strain D [1]: < 4 µg/mL; MIC, P. aeruginosa strain E [1]: 8 µg/mL
LL37: well-known antimicrobial peptide with angiogenic effects |  |  |  |  |  |  |  |  |  |  | Blood flow around the wound (LDI), diabetic mouse ([2]; 3 days after operation, compared with control group): significantly increased the blood flow; Spontaneous S. aureus infection of wounds during experiment ([2]; db/db mice): none of the mice; Wound size, diabetic mouse ([2]; db/db mice, day 14, versus control): significantly decreased wound size; Yellow pus on MRSA-infected wounds ([3]; MRSA 1 x 10^4 cfu/ml, co-treatment 100 μg/ml): attenuated the increase of yellow pus; Infectious wound size ([3]; MRSA, 100 μg/ml, days 11, 14 and 16 after treatment): significantly decreased wound size; Microcapillary density, porcine wound [4]: significantly increased
